Measurements taken from ChEMBL document CHEMBL1781965, “Onoceranoid-type triterpenoids from Lansium domesticum” (2011).
≈ marks a conversion by molar mass, not a printed value.

Tests used:
Assay type in all cases: functional
[1] = test system: Serratia marcescens; assay: Antibacterial activity against Serratia marcescens ATCC 25419 after 18 hrs by microdilution assay; settings: ATCC 25419, 18 h
In short: (§1)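 Broth microdilution in Mueller Hinton broth, inoculum 5 × 10^5–10^6 cfu/mL final, compounds dissolved in DMSO (at most 1% in the solution), 37 °C for 18 h aerobically. Blank controls received DMSO alone; magnolol served as positive control.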

[2] = test system: Escherichia coli; assay: Antibacterial activity against Escherichia coli ATCC 25922 after 18 hrs by microdilution assay; settings: ATCC 25922, 18 h; in short: as §1
[3] = test system: Staphylococcus epidermidis; assay: Antibacterial activity against Staphylococcus epidermidis ATCC 12228 after 18 hrs by microdilution assay; settings: ATCC 12228, 18 h; in short: as §1
[4] = test system: Pseudomonas aeruginosa; assay: Antibacterial activity against Pseudomonas aeruginosa ATCC 14502 after 18 hrs by microdilution assay; settings: ATCC 14502, 18 h; in short: as §1
[5] = test system: Staphylococcus aureus; assay: Antibacterial activity against Micrococcus pyogenes clinical isolate after 18 hrs by microdilution assay; in short: as §1
[6] = test system: Bacillus cereus; assay: Antibacterial activity against Bacillus cereus clinical isolate after 18 hrs by microdilution assay; in short: as §1
[7] = test system: Alcaligenes faecalis; assay: Antibacterial activity against Alcaligenes faecalis ATCC 8750 after 18 hrs by microdilution assay; settings: ATCC 8750, 18 h; in short: as §1
[8] = test system: Micrococcus luteus; assay: Antibacterial activity against Micrococcus luteus ATCC 9341 after 18 hrs by microdilution assay; settings: ATCC 9341, 18 h; in short: as §1
[9] = test system: Bacillus subtilis; assay: Antibacterial activity against Bacillus subtilis ATCC 6633 after 18 hrs by microdilution assay; settings: ATCC 6633, 18 h; in short: as §1
[10] = test system: Staphylococcus aureus; assay: Antibacterial activity against Staphylococcus aureus ATCC 25923 after 18 hrs by microdilution assay; settings: ATCC 25923, 18 h; in short: as §1
[11] = test system: Shigella flexneri; assay: Antibacterial activity against Shigella flexneri ATCC 12022 after 18 hrs by microdilution assay; settings: ATCC 12022, 18 h; in short: as §1

| Structure (SMILES) | MIC [1] | MIC [2] | MIC [3] | MIC [4] | MIC [5] | MIC [6] | MIC [7] | MIC [8] | MIC [9] | MIC [10] | MIC [11] |
| --- | --- | --- | --- | --- | --- | --- | --- | --- | --- | --- | --- |
| C=C(C)[C@@H]1CC=C(C)[C@H](CC[C@H]2C(=C)CC[C@@H](C(C)(C)O)[C@]2(C)CCC(=O)OCC)[C@@]1(C)CCC(=O)O | > 50 mg/L | > 50 mg/L | 12.5 mg/L (≈ 24.2 µM) | > 50 mg/L | 50 mg/L (≈ 96.8 µM) | 3.12 mg/L (≈ 6.04 µM) | > 50 mg/L | > 50 mg/L | 12.5 mg/L (≈ 24.2 µM) | > 50 mg/L | > 50 mg/L |
| C=C(C)[C@@H]1CCC(=C)[C@H](CC[C@H]2C(C)=CC[C@@H](C(=C)C)[C@]2(C)CCC(=O)O)[C@@]1(C)CCC(=O)OCC | > 50 mg/L | > 50 mg/L | 12.5 mg/L (≈ 25.1 µM) | > 50 mg/L | 12.5 mg/L (≈ 25.1 µM) | 3.12 mg/L (≈ 6.26 µM) | > 50 mg/L | > 50 mg/L | 12.5 mg/L (≈ 25.1 µM) | 50 mg/L (≈ 100 µM) | > 50 mg/L |
| C=C(C)[C@@H]1CC=C(C)[C@H](CC[C@H]2C(=C)CC[C@H]3C(C)(C)[C@@H](O)CC[C@]23C)[C@@]1(C)CCC(=O)OCC [ETHYL LANSIOLATE] | > 50 mg/L | > 50 mg/L | 12.5 mg/L (≈ 25.8 µM) | > 50 mg/L | 3.12 mg/L (≈ 6.44 µM) | 3.12 mg/L (≈ 6.44 µM) | > 50 mg/L | 6.25 mg/L (≈ 12.9 µM) | 3.12 mg/L (≈ 6.44 µM) | 6.25 mg/L (≈ 12.9 µM) | > 50 mg/L |
| C=C(C)[C@@H]1CC=C(C)[C@H](CC[C@H]2C(=C)CC[C@@H](C(C)(C)O)[C@]2(C)CCC(=O)OC)[C@@]1(C)CCC(=O)O [LAMESTICUMIN A] | > 50 mg/L | > 50 mg/L | 12.5 mg/L (≈ 24.9 µM) | > 50 mg/L | 3.12 mg/L (≈ 6.21 µM) | 3.12 mg/L (≈ 6.21 µM) | > 50 mg/L | 6.25 mg/L (≈ 12.4 µM) | 3.12 mg/L (≈ 6.21 µM) | 6.25 mg/L (≈ 12.4 µM) | > 50 mg/L |
| C=C1CC[C@H]2C(C)(C)[C@@H](O)CC[C@]2(C)[C@H]1CC[C@H]1C(C)=CC[C@@H](C(C)(C)O)[C@]1(C)CCC(=O)OC [LAMESTICUMIN B] | > 50 mg/L | > 50 mg/L | 12.5 mg/L (≈ 25.6 µM) | > 50 mg/L | 3.12 mg/L (≈ 6.38 µM) | 3.12 mg/L (≈ 6.38 µM) | > 50 mg/L | 3.12 mg/L (≈ 6.38 µM) | 3.12 mg/L (≈ 6.38 µM) | 6.25 mg/L (≈ 12.8 µM) | > 50 mg/L |
| C=C1CC[C@H]2C(C)(C)[C@@H](O)CC[C@]2(C)[C@H]1CCC1=C(C)C(=O)C[C@H]2C(C)(C)C(=O)CC[C@]12C [LAMESTICUMIN C] | > 50 mg/L | > 50 mg/L | 12.5 mg/L (≈ 27.5 µM) | > 50 mg/L | 3.12 mg/L (≈ 6.86 µM) | 3.12 mg/L (≈ 6.86 µM) | > 50 mg/L | 6.25 mg/L (≈ 13.7 µM) | 3.12 mg/L (≈ 6.86 µM) | 6.25 mg/L (≈ 13.7 µM) | > 50 mg/L |
| C=C1CC[C@H]2C(C)(C)C(=O)CC[C@]2(C)[C@H]1CCC1=C(C)[C@H](O)C[C@H]2C(C)(C)C(=O)CC[C@]12C [LAMESTICUMIN D] | > 50 mg/L | > 50 mg/L | > 50 mg/L | > 50 mg/L | > 50 mg/L | 3.12 mg/L (≈ 6.86 µM) | > 50 mg/L | > 50 mg/L | 6.25 mg/L (≈ 13.7 µM) | > 50 mg/L | > 50 mg/L |
| C=C1CC[C@H]2C(C)(C)C(=O)CC[C@]2(C)[C@H]1CCC1=C(C)[C@H](O)C[C@@H](C(=C)C)[C@]1(C)CCC(=O)OC [LAMESTICUMIN E] | > 50 mg/L | > 50 mg/L | > 50 mg/L | > 50 mg/L | 6.25 mg/L (≈ 12.9 µM) | 3.12 mg/L (≈ 6.44 µM) | > 50 mg/L | > 50 mg/L | 12.5 mg/L (≈ 25.8 µM) | > 50 mg/L | > 50 mg/L |
| CC1=CC[C@H]2C(C)(C)C(=O)CC[C@]2(C)[C@H]1CC/C=C(\C)CC/C=C(\C)CC[C@@H](O)C(C)(C)O [LAMESTICUMIN F] | > 50 mg/L | > 50 mg/L | > 50 mg/L | > 50 mg/L | > 50 mg/L | 3.12 mg/L (≈ 6.8 µM) | > 50 mg/L | > 50 mg/L | 12.5 mg/L (≈ 27.2 µM) | > 50 mg/L | > 50 mg/L |
| C=CCc1ccc(O)c(-c2cc(CC=C)ccc2O)c1 [MAGNOLOL] | > 50 mg/L | > 50 mg/L | 12.5 mg/L (≈ 46.9 µM) | > 50 mg/L | 25 mg/L (≈ 93.9 µM) | 12.5 mg/L (≈ 46.9 µM) | > 50 mg/L | 12.5 mg/L (≈ 46.9 µM) | 12.5 mg/L (≈ 46.9 µM) | 25 mg/L (≈ 93.9 µM) | > 50 mg/L |
